Bioassay records as filed in PubChem BioAssay.
DENV2 CPE: inhibitors of DENV2 cytopathic effect. DENV2-infected cells, cytopathic effect rescue, plate reader. CPE inhibition, % at 9.99 µM. AID 651640. hit rate 1.7% among 350,000; in the data active = CPE inhibition above about 20%, passing the limit was not always enough; inconclusive = no clear call, values can overlap the other calls; tested in BHK-21 cells
SIRT5 block: blocks human SIRT5 desuccinylation of peptide; hit rate 1.1% among 330,000; Q9NXA8; Purified SirT5, succinyl-peptide AMC, trypsin-coupled fluorescence; inhibition, % at 15 µM; AID 652115; in the data active = inhibition above about 15%; inconclusive = no clear call, values can overlap the other calls
ERAP1 HTS inh: ERAP1 (human) enzyme inhibition. Q9NZ08. recombinant ERAP1, Leu-AMC fluorescence, 60 min. inhibition, % at 10.7 µM. hit rate 0.15% among 340,000;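 active = mean replicate inhibition of at least 30%, or all replicates individually reaching that 30% level; inactive = mean below 30% and not every replicate reaching it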
S100A4 MyoIIA: S100A4-myosin IIA interaction inhibition; S100A4/TAMRA-MyoIIA peptide fluorescence polarization; hit rate 0.14% among 360,000; P26447; inhibition, % at 10.7 µM;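 active = mean inhibition of at least 70% across replicates, with every replicate also reaching that level; inconclusive = mean inhibition reaches 70% but some replicates fall short; inactive = mean inhibition below 70%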
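Material: S100A4 monomer protein / Buffer or medium: 50 mM HEPES pH 7.2, 10 mM CaCl2, 100 mM KCl / Times: 5 min incubation before reading / Benchmarks: neutral control DMSO, positive control TFP / Reagent: labelled myosin peptide probe, 5 nM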
Of the large screens only hits and unclear results are named; the others gave an inactive call. Only some compounds are listed: those with a hit (about 2.9% of all), similar ones and a draw of the others.

CC(C)CC#Cc1ccc2c(c1)O[C@@H](CN(C)Cc1cccc(F)c1)[C@H](C)CN([C@H](C)CO)S2(=O)=O	SIRT5 block 16
Cc1ccc(S(=O)(=O)Nc2ccc3c(c2)C(=O)N([C@H](C)CO)C[C@H](C)[C@H](CN(C)S(C)(=O)=O)OCCCC[C@H](C)O3)cc1	none
O=C(C[C@@H]1C=C[C@@H](NC(=O)NC2CCCCC2)[C@H](CO)O1)NCc1ccc(Cl)cc1	none
O=C(C[C@@H]1C=C[C@@H](NC(=O)C2CCOCC2)[C@H](CO)O1)NCc1ccccc1Cl	none
CC(C)CC#Cc1ccc2c(c1)O[C@H](CN(C)Cc1cccnc1)[C@@H](C)CN([C@@H](C)CO)S2(=O)=O	SIRT5 block 18 (no result: DENV2 CPE, ERAP1 HTS inh, S100A4 MyoIIA)
CNC[C@H]1OCCCC[C@H](C)Oc2ccc(NS(=O)(=O)c3cn(C)cn3)cc2C(=O)N([C@@H](C)CO)C[C@@H]1C	none
CC(C)CC#Cc1ccc2c(c1)O[C@@H](CN(C)Cc1cccnc1)[C@@H](C)CN([C@H](C)CO)S2(=O)=O	none (no result: SIRT5 block, ERAP1 HTS inh)
CC(C)CC#Cc1ccc2c(c1)O[C@H](CN(C)Cc1ccc(C(=O)O)cc1)[C@@H](C)CN([C@H](C)CO)S2(=O)=O	SIRT5 block 29 (no result: ERAP1 HTS inh)
COc1ccccc1C#Cc1ccc([C@@H]2[C@@H](CO)N3CCCCN(CCC(F)(F)F)C[C@@H]23)cc1	none
Cc1ccc(S(=O)(=O)Nc2ccc3c(c2)C(=O)N([C@H](C)CO)C[C@H](C)[C@@H](CN(C)S(C)(=O)=O)OCCCC[C@H](C)O3)cc1	DENV2 CPE 57
COc1ccc2c3c([nH]c2c1)[C@H](CO)N(C(=O)NC(C)C)CC31CCN(C(=O)NC2CCCC2)CC1	none (no result: SIRT5 block)
CNC[C@H]1OCCCC[C@@H](C)Oc2ccc(NS(=O)(=O)c3cn(C)cn3)cc2C(=O)N([C@@H](C)CO)C[C@H]1C	DENV2 CPE 64 (no result: SIRT5 block, ERAP1 HTS inh, S100A4 MyoIIA)
CO[C@H]1CN(C)C(=O)c2cc(NC(=O)C3CCCC3)ccc2OC[C@H](C)N(CC2CC2)C[C@@H]1C	none
Cc1ccc(S(=O)(=O)Nc2ccc3c(c2)C(=O)N([C@@H](C)CO)C[C@H](C)[C@@H](CN(C)S(C)(=O)=O)OCCCC[C@@H](C)O3)cc1	DENV2 CPE 26
CNC[C@@H]1OCCCC[C@H](C)Oc2ccc(NS(=O)(=O)c3c(C)noc3C)cc2C(=O)N([C@@H](C)CO)C[C@@H]1C	DENV2 CPE 132 (no result: SIRT5 block, ERAP1 HTS inh, S100A4 MyoIIA)
CC(C)CC#Cc1ccc2c(c1)O[C@@H](CN(C)S(=O)(=O)c1cccc(F)c1)[C@@H](C)CN([C@H](C)CO)S2(=O)=O	SIRT5 block 20
Cc1ccc(S(=O)(=O)Nc2ccc3c(c2)C(=O)N([C@H](C)CO)C[C@@H](C)[C@@H](CN(C)S(C)(=O)=O)OCCCC[C@H](C)O3)cc1	none
CC(C)CC#Cc1ccc2c(c1)O[C@@H](CN(C)Cc1ccc(F)cc1)[C@H](C)CN([C@H](C)CO)S2(=O)=O	none
C[C@@H]1CN([C@H](C)CO)C(=O)c2cc(NS(=O)(=O)c3ccccc3)ccc2O[C@@H]1CN(C)S(C)(=O)=O	none
C[C@H]1CN([C@@H](C)CO)S(=O)(=O)c2ccc(C#CCN(C)C)cc2O[C@H]1CN(C)Cc1cccnc1	none
CCCC#Cc1ccc2c(c1)O[C@H](CN(C)Cc1cccnc1)[C@@H](C)CN([C@@H](C)CO)S2(=O)=O	DENV2 CPE 25
COc1ccccc1CNC(=O)C[C@@H]1CC[C@H](NC(C)=O)[C@H](CO)O1	none
C[C@H](CO)N1C[C@H](C)[C@H](CN(C)S(=O)(=O)c2ccc(Cl)cc2)OCCCC[C@H](C)Oc2ccc(NS(C)(=O)=O)cc2C1=O	none
CC(C)CC#Cc1ccc2c(c1)O[C@H](CN(C)Cc1cncnc1)[C@@H](C)CN([C@H](C)CO)S2(=O)=O	DENV2 CPE 58, S100A4 MyoIIA inconclusive
CCCC#Cc1ccc2c(c1)O[C@@H](CN(C)Cc1ccc3c(c1)OCO3)[C@@H](C)CN([C@H](C)CO)S2(=O)=O	none
CO[C@@H]1CN(C)C(=O)c2ccc(NC(=O)CC(F)(F)F)cc2OC[C@H](C)N(C(=O)C2CC2)C[C@H]1C	none
C[C@H]1CN([C@@H](C)CO)S(=O)(=O)c2ccc(-c3ccc(C#N)cc3)cc2O[C@@H]1CN(C)Cc1cccc(F)c1	SIRT5 block 16
CC(C)CC#Cc1ccc2c(c1)O[C@@H](CN(C)Cc1ccc3c(c1)OCO3)[C@@H](C)CN([C@@H](C)CO)S2(=O)=O	SIRT5 block 14
CCCC#Cc1ccc2c(c1)O[C@@H](CN(C)S(=O)(=O)c1cccc(F)c1)[C@@H](C)CN([C@@H](C)CO)S2(=O)=O	none
